Calls of active or inactive are those of the source. No cut-off for these calls is given here.
Assays:
MEF = experiment: Cytotoxicity against TDP1-/- MEF assessed as reduction in cell viability by MTT assay; assay type: cell-based; details: Mus musculus
In short: (§1)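 Survival of each cell line measured across a range of compound concentrations. Percent inhibition of viability at each concentration calculated against untreated control and IC50 estimated. MEFs were TDP1+/+ and TDP1–/– primary cells. Mean ± SD of at least three experiments in duplicate.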

[1] = target: T1, DNA topoisomerase 1 (Homo sapiens) (UniProt P11387); experiment: Ratio of EC50 for recombinant human topoisomerase-1 expressed in baculovirus infected sf9 cells simultaneously incubated with substrate to EC50 for recombinant human topoisomerase-1 expressed in baculovirus infected sf9 cells preincubated for 5 mins followed by substrate addition
T1 sequence (whole entry): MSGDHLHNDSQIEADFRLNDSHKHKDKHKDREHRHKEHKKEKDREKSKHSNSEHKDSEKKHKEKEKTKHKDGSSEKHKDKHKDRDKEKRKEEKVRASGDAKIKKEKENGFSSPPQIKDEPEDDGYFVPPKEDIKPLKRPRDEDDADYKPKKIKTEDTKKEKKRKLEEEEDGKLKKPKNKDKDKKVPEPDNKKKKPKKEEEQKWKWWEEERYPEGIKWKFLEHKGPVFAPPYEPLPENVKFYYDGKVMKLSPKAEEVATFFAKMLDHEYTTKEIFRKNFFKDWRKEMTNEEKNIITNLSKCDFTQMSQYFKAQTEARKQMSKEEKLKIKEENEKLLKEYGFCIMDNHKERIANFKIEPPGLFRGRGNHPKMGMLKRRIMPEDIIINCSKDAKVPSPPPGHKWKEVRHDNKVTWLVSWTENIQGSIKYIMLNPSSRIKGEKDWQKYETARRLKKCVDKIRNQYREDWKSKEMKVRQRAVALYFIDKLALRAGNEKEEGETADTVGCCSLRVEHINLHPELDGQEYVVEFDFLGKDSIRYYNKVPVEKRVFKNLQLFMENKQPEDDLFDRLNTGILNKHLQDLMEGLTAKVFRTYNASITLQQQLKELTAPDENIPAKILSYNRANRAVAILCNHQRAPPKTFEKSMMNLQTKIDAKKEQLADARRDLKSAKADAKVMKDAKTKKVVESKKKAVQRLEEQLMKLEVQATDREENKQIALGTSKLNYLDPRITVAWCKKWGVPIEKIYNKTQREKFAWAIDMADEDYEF
In short: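 Recombinant human Top1 purified from baculovirus-infected Sf-9 cells; 30 fmol enzyme with 90 fmol supercoiled pBS (SK+) DNA (3:1 molar ratio) in relaxation buffer. Compound either preincubated with enzyme 5 min before DNA, or added simultaneously; then 37 °C, 15 min. Relaxation on 1% agarose; % inhibition quantified, EC50 from three experiments (mean ± SD).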

[2] = target: T1, DNA topoisomerase 1 (Homo sapiens); experiment: Inhibition of recombinant human topoisomerase-1 expressed in baculovirus infected sf9 cells assessed as reduction in cleavage complex formation with supercoiled pBS SK(+) DNA at 10 to 50 uM after 30 mins by ethidium bromide staining based agarose gel electrophoresis method
In short: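 Plasmid cleavage assay: 50 fmol supercoiled pBS (SK+) with 100 fmol recombinant Top1 plus compound or CPT, or Top1 with CPT before compound addition, at 37 °C for 30 min. Nicked (form II) and supercoiled (form I) DNA resolved by gel.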

[3] = target: T1, DNA topoisomerase 1 (Homo sapiens); experiment: Inhibition of recombinant human EGFP-tagged topoisomerase-1- DNA cleavage complex formation at 20 uM after 10 mins by FRAP assay
In short: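 FRAP in living MCF7 cells transiently expressing EGFP-human Top1, 37 °C chamber. Treatment was CPT 5 μM or compound 20 μM for 10 min, or CPT for 10 min then compound for 10 min. A subnuclear spot was bleached for 30 ms at 488 nm; curves normalized to the prebleach signal.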

[4] = target: T1, DNA topoisomerase 1 (Homo sapiens); experiment: Binding affinity to recombinant human topoisomerase-1 expressed in baculovirus infected sf9 cells assessed as intrinsic tryptophan fluorescence quenching up to 1.25 uM by Job's plot analysis
In short: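 Job plot by continuous variation: Top1 (from Sf-9 cells infected with recombinant baculovirus) and compound varied to a combined final 1.25 μM. Tryptophan fluorescence quenching read at 350 nm with excitation at 295 nm. Mean ± SD of three independent experiments.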

[5] = target: T1, DNA topoisomerase 1 (Homo sapiens); experiment: Reversible inhibition of recombinant human topoisomerase-1 expressed in baculovirus infected sf9 cells at 1 uM using supercoiled pBS SK(+) DNA as substrate preincubated for 5 mins followed by substrate addition and subsequent 40 fold compound dilution measured after 15 mins by ethidium bromide staining based agarose gel electrophoresis method
In short: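 Recombinant Top1 (100 fmol) preincubated with 1 μM compound for 5 min at 37 °C in relaxation buffer. Mixture diluted 5-, 10-, 20- or 40-fold (final 0.2–0.025 μM), then 50 fmol pBS (SK+) DNA added and incubated 15 min at 37 °C. Three repeats performed.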

Bacteria = experiment: Induction of relaxed pBluescript SK(+) DNA intercalation (unknown origin) assessed as negative supercoiling at 50 to 300 uM after 15 mins by agarose gel electrophoresis method
In short: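 Top1 unwinding assay: relaxed DNA made by reacting excess Top1 with supercoiled pBS (SK+) plasmid (50 fmol), then incubated with compound at 50, 100 or 300 μM; m-AMSA and etoposide as reference intercalator/non-intercalator. Topoisomers resolved on agarose gel.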

MCF7 [6] = experiment: Induction of apoptosis in human MCF7 cells at 10 to 20 uM after 12 hrs by Annexin V-FITC/propidium iodide staining based confocal laser microscopic method relative to control; assay type: functional
In short: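 MCF7 cells exposed 12 h, with or without NAC (10 mM) 30 min pretreatment. Phosphatidylserine detected with annexin V-FITC, nuclei counterstained with PI, confocal imaging; annexin V-positive cells counted from ~100 cells (average ± SEM).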

[7] = target: T1, DNA topoisomerase 1 (Homo sapiens); experiment: Induction of proteasome-mediated topoisomerase-1 degradation in human MCF7 cells at 10 uM up to 12 hrs in presence of proteasome inhibitor MG132 by Western blot method; assay type: cell-based
In short: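 Whole-cell extracts of MCF7 cells treated with 10 μM for the indicated times, or preincubated with MG132 (100 nM) for 4 h before 12 h compound exposure. Top1 detected by Western blot with mouse monoclonal anti-Top1 (C21).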

MCF7 [8] = experiment: Induction of ROS accumulation in human MCF7 cells at 10 uM by CM-H2DCFDA dye based spectrofluorometric method; assay type: functional, cell-based; details: TDE = time-dependent effect
In short: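 MCF7 cells treated with 10 μM for the indicated times, with 0.2% DMSO as vehicle control, or pretreated with NAC (10 mM) for 30 min. ROS read as DCF fluorescence from CM-H2DCFDA. Mean ± SD of three independent experiments.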

[9] = Cytotoxicity against human NIH:OVCAR3 cells assessed as reduction in cell viability by MTT assay; assay type: functional, cell-based; details: OVCAR-3; in short: as §1
MCF7 [10] = experiment: Cytotoxicity against human MCF7 cells transfected with Top1 SiRNA assessed as reduction in cell viability by MTT assay; assay type: functional, cell-based
In short: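 MCF7 cells transfected with Top1 or control siRNA for 72 h; knockdown confirmed by Western blot with actin as loading control. Percent survival then plotted against compound concentration.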

MCF7 [11] = experiment: Cytotoxicity against human MCF7 cells assessed as reduction in cell viability up to 10 uM in presence of CPT by MTT assay; assay type: functional, cell-based
In short: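 MCF7 cells pretreated with CPT (5 μM) for 12 h, then compound added at a range of concentrations. Viability inhibition calculated relative to control and IC50 estimated. Mean ± SD, at least three experiments in duplicate.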

For CN(C)c1ccc(-c2c3nc(c(-c4ccc(N(C)C)cc4)c4ccc([nH]4)c(-c4ccc(C(=O)O)cc4)c4nc(c(-c5ccc(C(=O)O)cc5)c5ccc2[nH]5)C=C4)C=C3)cc1, which IC50 (MEF) is on record?
Its IC50 is greater than 10 µM.

What about the Ratio EC50 [1] of the same molecule?
The Ratio EC50 was 4 to 5.

What about the inhibition [2] of the same molecule?
Its inhibition is “Active”.

What about the inhibition [3] of the same molecule?
Its inhibition is “Active”.

What about the Activity [4] of the same molecule?
The Activity was “Active”.

What about the inhibition [5] of the same molecule?
The inhibition was “Active”.

What about the Activity (Bacteria) of the same molecule?
Its Activity is “inactive”.

And the “fold change (FC)” value (MCF7 [6])?
Its value is 7.

And the Activity [7]?
The Activity was “inactive”.

What about the Activity (MCF7 [8]) of the same molecule?
The Activity was “Tde”.

What about the IC50 [9] of the same molecule?
The IC50 was 5.19 µM.

What about the IC50 (MCF7 [10]) of the same molecule?
Its IC50 is 8.15 µM.

What about the Activity (MCF7 [11]) of the same molecule?
Its Activity is “inactive”.

From ChEMBL document CHEMBL4024789, “Neutral Porphyrin Derivative Exerts Anticancer Activity by Targeting Cellular Topoisomerase I (Top1) and Promotes Apoptotic Cell Death without Stabilizing Top1-DNA Cleavage Complexes” (J Med Chem, 2018)
